Experimental data from different studies.
Compare with care: the assays were run in different laboratories. pIC50: −log10 of the molar value. Values after ≈ are worked out from the molar mass of the structure shown.
Organism: Streptococcus pneumoniae
Effect on: microbial growth

SMILES | assay | test system | measurement | result
CCCCCCCCCCCCCCCC(=O)NS(=O)(=O)Oc1ccc(CCNC(=O)OC(C)(C)C)cc1 | broth dilution | R6 | MIC | 50 µg/mL (≈ 90.1 µM)
C[C@H]1COCCN1c1nc(NCc2cccnc2C(F)(F)F)c2cccnc2n1 | broth dilution |  | MIC | 32 to 64 µg/mL (≈ 79.1 to 158 µM)
CN[C@@H]1[C@H](O)[C@H](NC)[C@H]2O[C@@]3(O)C(=O)C[C@@H](C)O[C@H]3O[C@@H]2[C@H]1O | broth dilution | DAW27 | MIC | 25 µg/mL (≈ 75.2 µM)
CN[C@H](CC(C)C)C(=O)N[C@H]1C(=O)N[C@@H](CC(N)=O)C(=O)N[C@H]2C(=O)N[C@H]3C(=O)N[C@H](C(=O)N[C@H](C(=O)O)c4cc(O)cc(O)c4-c4cc3ccc4O)[C@H](O)c3ccc(c(Cl)c3)Oc3cc2cc(c3O[C@@H]2O[C@H](CO)[C@@H](O)[C@H](O)[C@H]2O[C@H]2C[C@](C)(N)[C@H](O)[C@H](C)O2)Oc2ccc(cc2Cl)[C@H]1O |  |  | MIC | 0.12 µg/mL (≈ 0.0828 µM)
CCCCCCCCCCCCCCCCCc1cc(O)cc(O)c1 |  |  | pIC50 | < 3.70
COc1ccc2cc1Oc1cc(ccc1OC)CCC(N[C@@H]1CCCc3ccccc31)CCCC2 (some centres unmarked) | broth dilution |  | MIC | > 100 µg/mL
CNC(=O)Oc1c2c(c(O)c3cc(CN4CCC4)ccc13)C(=O)C1=C(O)[C@]3(O)C(=O)C(C(N)=O)=C(O)[C@@H](N(C)C)[C@@H]3C[C@@H]1C2 | broth dilution | ATCC49619 | MIC | 0.5 µg/mL (≈ 0.824 µM)
CC(C)CCCCCCCCCCCCCCCc1cc(O)cc(O)c1 |  |  | pIC50 | 4.15
